The results in this text go back to ChEMBL document CHEMBL1131041 (J Med Chem, 1998).

The target in assay [1] is T1, Delta-type opioid receptor (Rattus norvegicus, UniProt P33533). As to the kind of experiment: Displacement of [3H]DADLE from morphine-insensitive Opioid receptor delta 1 (presence of 50 nM morphine) of rat brain membranes. Format: cell membranes, Membrane. In a few lines: (§1)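 Rat brain membranes pretreated with (+)-trans-[…], labelled with 2.0 nM [3H]DADLE, plus 50 nM morphine (δcx-2) or 300 nM DELT-II (δcx-1). Incubation 4–6 h at 25 °C in 10 mM Tris-HCl pH 7.4 with 100 mM NaCl, 3 mM MnCl2, 2 μM GTP, 5 mM 2-mercaptoethanol and protease inhibitors. 8–10 concentrations, twice.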
T1 sequence (P33533 whole entry): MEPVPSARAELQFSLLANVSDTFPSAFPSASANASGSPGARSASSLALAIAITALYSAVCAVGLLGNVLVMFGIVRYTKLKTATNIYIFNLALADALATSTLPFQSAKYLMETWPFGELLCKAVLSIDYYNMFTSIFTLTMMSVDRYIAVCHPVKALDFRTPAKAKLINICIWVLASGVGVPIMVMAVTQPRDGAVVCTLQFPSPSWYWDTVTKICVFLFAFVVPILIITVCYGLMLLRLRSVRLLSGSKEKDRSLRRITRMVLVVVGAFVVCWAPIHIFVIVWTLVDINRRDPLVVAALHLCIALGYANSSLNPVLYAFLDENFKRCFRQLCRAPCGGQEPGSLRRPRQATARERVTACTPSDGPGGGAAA
For orientation: In a radioligand displacement assay an active substance lowers the binding of a labelled ligand.

Assay [2] addresses Opioid receptors; mu & delta (Rattus norvegicus) (UniProt P33533+P33535). Briefly: Relative affinity for mu and delta receptors in rat brain membranes. Type of assay: cell membranes.
Assay [3] concerns the target Delta-type opioid receptor (Mus musculus) (UniProt P32300).
Assay [4] can be described thus: Selectivity for mu receptor of guinea pig Ileum (GPI) and delta receptor of delta opioid receptor of mouse vas deferens (MVD) smooth muscle preparation. Format: tissue-based.
Assay [5] deals with T1, Delta-type opioid receptor. Briefly: Displacement of [3H]DADLE from Opioid receptor delta 1 of rat brain membranes (DAMGO quenching mu receptor). Format: cell membranes, Membrane. In outline:
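Rat brain membranes labelled with [3H]DADLE. Incubation 3–4 h at 25 °C in 10 mM Tris-HCl pH 7.4 with 100 mM choline chloride, 3 mM MnCl2, 100 nM DAMGO (μ block) and protease inhibitors. Levallorphan 20 μM for nonspecific binding. 8–10 concentrations, duplicate runs.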

For assay [6], the target named is T1, Delta-type opioid receptor. Briefly: Displacement of [3H]DADLE from morphine-sensitive Opioid receptor delta 1 (presence of 300 nM DELT-II) of rat brain membranes. Format: cell membranes, Membrane. In a few lines:
as §1

Assay [7] is filed under the species Cavia porcellus. As to the kind of experiment: (§2) Partial agonist activity expressed as inhibition of contraction of guinea pig ileal longitudinal muscle myenteric plexus (GPI) at 1 uM conc. Type of assay: functional, Muscle tissue. In outline:
(§3)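 Agonist action on electrically driven tissues at 37 °C: GPI (1 g tension, 0.4-ms pulses) and Mg-free MVD (0.5 g, 2-ms pulses), 0.1 Hz. Percent inhibition of contraction height read 10 min after 1 μM compound; for stronger agonists, IC50 from concentration–response curves (2–4 tissues, nonlinear least squares). Selectivity = GPI IC50/MVD IC50.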

The target of assay [8] is T2, Kappa-type opioid receptor (Cavia porcellus, UniProt P41144). As to the kind of experiment: Displacement of [3H]U-69593 from Opioid receptor kappa 1 of guinea pig brain membranes (pretreated with BIT and FIT to block mu and delta sites). In outline: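 Guinea pig brain membranes pretreated with BIT and FIT, labelled with [3H]U69,593. Incubation 4–6 h at 25 °C in 50 mM Tris-HCl pH 7.4 with protease inhibitors and 1 μg/mL captopril. Nonspecific binding with 1 μM U69,593. 8–10 concentrations, twice.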
T2 sequence (P41144 whole entry): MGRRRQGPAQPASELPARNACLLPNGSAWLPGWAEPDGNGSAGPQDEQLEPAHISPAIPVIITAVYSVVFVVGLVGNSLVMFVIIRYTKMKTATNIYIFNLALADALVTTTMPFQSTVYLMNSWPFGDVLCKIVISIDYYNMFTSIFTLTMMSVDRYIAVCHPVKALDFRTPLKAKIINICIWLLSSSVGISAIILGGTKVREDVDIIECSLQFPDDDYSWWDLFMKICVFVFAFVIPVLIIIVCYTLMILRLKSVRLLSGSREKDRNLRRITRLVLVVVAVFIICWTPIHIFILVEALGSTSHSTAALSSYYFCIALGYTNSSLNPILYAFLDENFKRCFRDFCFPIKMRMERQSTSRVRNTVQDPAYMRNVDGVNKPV

A further assay has as its target Mu-type opioid receptor (Rattus norvegicus, UniProt P33535). As to the kind of experiment: Displacement of [3H]DAMGO from Opioid receptor mu 1 of rat brain membranes. Type of assay: cell membranes, Membrane. In outline:
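Rat brain membranes labelled with [3H]DAMGO. Incubation 4 h at 25 °C in 50 mM Tris-HCl pH 7.4 with protease inhibitor cocktail. Nonspecific binding defined with 20 μM levallorphan. 8–10 test concentrations, run twice; IC50 and slope factor derived.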

In assay [9] the target is T2, Kappa-type opioid receptor. As to the kind of experiment: Displacement of [125I]OXY from Opioid receptor kappa 2b of guinea pig brain membranes (pretreated with BIT(mu) and FIT(delta) and in the presence of (-)U50,488). In outline: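 Guinea pig brain membranes depleted of μ/δ sites by BIT and FIT, labelled with 0.01 nM [125I]IOXY in presence of 5 μM (−)U50,488. Incubation 4–6 h at 4 °C in 50 mM Tris-HCl pH 7.4 with 10 mM NaCl, protease inhibitors and 1 μg/mL captopril.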

Assay [10] is filed under the species Cavia porcellus. Briefly: Binding affinity of compound was measured on electrically stimulated guinea pig ileal longitudinal muscle myenteric plexus (GPI) preparation using PL017 as standard antagonist. Type of assay: functional. Conditions: Muscle tissue. In outline: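 Electrically stimulated guinea pig ileum longitudinal muscle–myenteric plexus (male Hartley, 250–500 g) in oxygenated Krebs at 37 °C, 1 g tension; 0.1 Hz, 0.4-ms pulses. Tissue preincubated 30 min with 1 μM compound, washed 30 min, then cumulative PL-017 curve repeated. Ke = [antagonist]/(IC50 ratio − 1); n ≥ 3.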

Assay [11] in a line: Relative affinity for guinea pig kappa1 and rat delta receptors.
The target of assay [12] is Mu-type opioid receptor (Mus musculus) (UniProt P42866). As to the kind of experiment: Compound was tested for antagonist activity against Opioid receptor mu 1 on electrically stimulated guinea pig ileal longitudinal muscle myenteric plexus (GPI) using PL017 as antagonist ligand. IC50 ratio = IC50(agonist)/IC50 (control). Format: functional. The conditions noted are these: Cavia porcellus; target entry is the homologue from another species. In outline:
(§4)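 Guinea pig ileum longitudinal muscle–myenteric plexus (male Hartley, 250–500 g) in oxygenated Krebs at 37 °C, 1 g tension; 0.1 Hz, 0.4-ms pulses, supramaximal voltage. Control PL-017 curve first; 1 μM compound 30 min, 30 min wash, cumulative PL-017 curve repeated. IC50 ratio = antagonized/unantagonized IC50; n ≥ 3.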

The species entered for assay [13] is Mus musculus. As to the kind of experiment: (§5) Partial agonist activity expressed as inhibition of contraction of mouse vas deferens (MVD) smooth muscle at 1 uM conc. Type of assay: functional, Muscle tissue. In outline:
as §3

Assay [14] is filed under the species Cavia porcellus. The assay is described as §2. The conditions noted are these: Muscle tissue. Format: functional, organism-based. In a few lines:
as §3

The target in assay [15] is Mu-type opioid receptor (Mus musculus) (UniProt P42866). Briefly: Compound was tested for antagonist activity against dOpioid receptor mu 1 on electrically stimulated guinea pig ileal longitudinal muscle myenteric plexus (GPI) using PL017as standard antagonist; e denotes 'the agonist effects precluded the determination of antagonist effects'. The conditions noted are these: Cavia porcellus; filed as agonist; target entry is the homologue from another species. Type of assay: functional. In outline: as §4
Chain of Mu-type opioid receptor (Mus musculus) (P42866 whole entry): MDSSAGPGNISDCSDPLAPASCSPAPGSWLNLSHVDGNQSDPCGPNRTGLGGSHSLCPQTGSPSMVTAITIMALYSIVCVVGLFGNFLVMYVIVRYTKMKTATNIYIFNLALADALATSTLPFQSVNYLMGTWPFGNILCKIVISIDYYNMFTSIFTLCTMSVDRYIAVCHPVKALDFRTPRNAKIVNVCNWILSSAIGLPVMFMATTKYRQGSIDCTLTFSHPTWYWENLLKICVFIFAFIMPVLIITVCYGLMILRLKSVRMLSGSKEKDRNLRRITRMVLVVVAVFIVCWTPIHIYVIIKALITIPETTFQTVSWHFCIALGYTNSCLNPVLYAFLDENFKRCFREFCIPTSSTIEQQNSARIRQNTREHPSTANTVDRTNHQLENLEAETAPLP

Assay [16] has as its target Delta-type opioid receptor (Mus musculus) (UniProt P32300). Briefly: Compound was tested for antagonist activity against Opioid receptor delta 1 on mouse vas deferens (MVD) smooth muscle preparation using DPDPE as antagonist ligand; e denotes the agonist effects precluded the determination of antagonist effects. Format: functional. The conditions noted are these: filed as agonist. In outline: (§6)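 Mouse vas deferens (male ICR, 25–40 g) in Mg-free oxygenated Krebs at 37 °C, 0.5 g tension; transmural 0.1 Hz, 2-ms pulses, supramaximal voltage. Control DPDPE curve first; then 1 μM compound 30 min, 30 min wash, cumulative DPDPE curve (3-min steps) repeated. IC50 ratio = shifted/control IC50; Ke = [antagonist]/(ratio − 1); n ≥ 3.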

Assay [17] has as its target Opioid receptors; mu & delta (Homo sapiens) (UniProt P41143+P35372). As to the kind of experiment: IC50 selectivity for mu receptor of guinea pig Ileum (GPI) and delta receptor of delta opioid receptor of mouse vas deferens (MVD) smooth muscle preparation. Format: tissue-based. In a few lines:
as §3

The species named for assay [18] is Mus musculus. The description is as §5. Type of assay: functional, organism-based. Conditions: Muscle tissue. In outline: as §3
For assay [19], the species on record is Mus musculus. Conditions: Muscle tissue.
In assay [20] the target is Delta-type opioid receptor (Mus musculus) (UniProt P32300). As to the kind of experiment: Displacement of DPDPE from Opioid receptor delta 1 of mouse vas deferens (MVD) smooth muscle. In a few lines:
as §6

The target is the same in assay [21]. As to the kind of experiment: Displacement of DPDPE from Opioid receptor delta 1 of mouse vas deferens (MVD)smooth muscle. In outline: as §6
The target in assay [22] is Delta-type opioid receptor (Mus musculus, UniProt P32300). The description is as §5. Format: functional, tissue-based, Muscle tissue. In a few lines:
as §3

The structures appear in SMILES notation.

Chain of Delta-type opioid receptor (Mus musculus) (P32300 whole entry): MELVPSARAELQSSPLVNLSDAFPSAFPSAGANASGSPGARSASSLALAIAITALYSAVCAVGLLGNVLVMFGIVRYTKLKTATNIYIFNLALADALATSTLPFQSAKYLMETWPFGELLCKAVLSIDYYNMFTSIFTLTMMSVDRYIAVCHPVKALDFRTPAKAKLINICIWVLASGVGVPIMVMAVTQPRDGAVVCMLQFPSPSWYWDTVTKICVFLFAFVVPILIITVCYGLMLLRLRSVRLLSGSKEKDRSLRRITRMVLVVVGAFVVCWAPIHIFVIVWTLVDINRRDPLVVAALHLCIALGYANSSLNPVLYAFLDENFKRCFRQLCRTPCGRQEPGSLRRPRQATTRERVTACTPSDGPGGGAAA
Chain of Mu-type opioid receptor (P33535 whole entry): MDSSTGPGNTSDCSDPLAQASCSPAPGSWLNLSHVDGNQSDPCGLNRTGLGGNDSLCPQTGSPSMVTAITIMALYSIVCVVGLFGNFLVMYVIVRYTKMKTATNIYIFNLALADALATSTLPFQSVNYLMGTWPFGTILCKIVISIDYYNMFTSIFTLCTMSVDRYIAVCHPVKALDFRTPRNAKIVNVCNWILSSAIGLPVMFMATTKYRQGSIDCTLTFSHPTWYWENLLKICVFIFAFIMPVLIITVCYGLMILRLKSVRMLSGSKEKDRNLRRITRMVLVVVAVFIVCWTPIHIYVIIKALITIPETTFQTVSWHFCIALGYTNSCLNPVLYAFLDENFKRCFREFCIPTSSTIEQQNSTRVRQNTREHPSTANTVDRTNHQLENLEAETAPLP
Chain of Opioid receptors; mu & delta (Rattus norvegicus) (P33533 whole entry, looked up): as the sequence (P33533 whole entry) above
Chain of Opioid receptors; mu & delta (Rattus norvegicus) (P33535 whole entry, looked up): as the sequence (P33535 whole entry) above
Chain of Opioid receptors; mu & delta (Homo sapiens) (P35372 whole entry, looked up): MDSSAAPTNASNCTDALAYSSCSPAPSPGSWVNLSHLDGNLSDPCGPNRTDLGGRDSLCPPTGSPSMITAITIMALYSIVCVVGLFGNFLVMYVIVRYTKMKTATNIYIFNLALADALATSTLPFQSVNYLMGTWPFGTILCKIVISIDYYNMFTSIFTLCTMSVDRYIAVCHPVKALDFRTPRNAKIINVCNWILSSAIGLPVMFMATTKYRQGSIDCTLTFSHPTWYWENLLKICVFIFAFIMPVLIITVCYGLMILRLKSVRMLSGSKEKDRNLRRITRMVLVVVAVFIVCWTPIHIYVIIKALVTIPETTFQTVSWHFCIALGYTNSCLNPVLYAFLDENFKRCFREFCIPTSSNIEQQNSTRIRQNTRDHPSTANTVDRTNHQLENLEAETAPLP
Chain of Opioid receptors; mu & delta (Homo sapiens) (P41143 whole entry, looked up): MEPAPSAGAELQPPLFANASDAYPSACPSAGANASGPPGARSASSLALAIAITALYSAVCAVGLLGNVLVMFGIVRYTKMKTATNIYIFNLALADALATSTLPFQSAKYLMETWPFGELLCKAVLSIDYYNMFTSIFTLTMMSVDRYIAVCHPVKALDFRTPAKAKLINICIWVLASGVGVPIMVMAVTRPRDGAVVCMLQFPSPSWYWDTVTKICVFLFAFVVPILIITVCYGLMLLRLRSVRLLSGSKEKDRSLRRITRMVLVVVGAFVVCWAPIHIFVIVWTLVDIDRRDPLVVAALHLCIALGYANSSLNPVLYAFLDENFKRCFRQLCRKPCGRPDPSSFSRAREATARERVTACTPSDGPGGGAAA
Chain of Delta-type opioid receptor (Mus musculus, UniProt P32300) (P32300 whole entry): as the sequence (P32300 whole entry) above

Consider `Oc1ccc2c3c1OC1c4[nH]c5c(-c6ccccc6)cccc5c4C[C@@]4(O)[C@@H](C2)N(CC2CC2)CC[C@]314` (stereo partly specified), for which the Ki in assay [1] is 0.46 nM; in assay [5], 2.1 nM; in [6], 51.4 nM; in assay [8] it was 312 nM; on Mu-type opioid receptor, 124 nM; in assay [9] it was 89.9 nM. In addition, the Selectivity ratio in assay [2] turned out to be 59; in assay [4], 172; in assay [11], 149. The Ke in assay [3] was 1.8 nM; in the assay filed under Cavia porcellus [10] it was 310 nM. Also, the Max response in the assay listed under Cavia porcellus [7] is reported as 37%; in the assay filed under Mus musculus [13], 35%. For the same compound, the Ratio in [12] was 4.2.

Regarding `Oc1ccc2c3c1OC1c4[nH]c5ccc(/C=C/c6ccccn6)cc5c4C[C@@]4(O)[C@@H](C2)N(CC2CC2)CC[C@]314` (stereo partly specified), the Ki in assay [1] came to 4 nM; in assay [5] it was 3.7 nM; in [6], 17.4 nM; in assay [8], 20.1 nM; at Mu-type opioid receptor it was 76 nM; in [9], 21.4 nM. Further, the Selectivity ratio was determined as 21 in assay [2], 5 in assay [11] and 12 in [17]. For the same compound, the IC50 stood at 2600 nM in the assay listed under Cavia porcellus [14] and 220 nM in the assay filed under Mus musculus [18]. In addition, the Ratio result in assay [15] and in assay [16] was “Agonist” each time.

For `Oc1ccc2c3c1OC1c4[nH]c5cc(OCc6ccccc6)ccc5c4C[C@@]4(O)[C@@H](C2)N(CC2CC2)CC[C@]314` (stereo partly specified), the Ki in [1] came to 6.3 nM; in [5], 6.7 nM; in assay [6], 201 nM; in [8] it was 470 nM; at Mu-type opioid receptor it was 676 nM; in assay [9], 461 nM. Besides, the Selectivity ratio in assay [2] came out at 101; in assay [11], 70. Besides, the Ke in the assay listed under Mus musculus [19] came out at 3.9 nM. Moreover, the Max response is 0% in the assay filed under Cavia porcellus [7] and 25% in the assay listed under Mus musculus [13]. Also, the Ratio in assay [20] amounted to 260.

As for `Oc1ccc2c3c1OC1c4[nH]c5cc(Oc6ccccc6)ccc5c4C[C@@]4(O)[C@@H](C2)N(CC2CC2)CC[C@]314` (stereo partly specified), the inhibition constant (Ki) in assay [1] was determined as 4.9 nM; in assay [5], 6.4 nM; in [6], 89.4 nM; in assay [8], 236 nM; on Mu-type opioid receptor, 235 nM; in assay [9], 175 nM. Also, the results for the Selectivity ratio in assay [2], in [11] and in assay [17] were 37, 37 and 0.8, respectively. For the same compound, the results for the IC50 (in the assay filed under Cavia porcellus [14]; in assay [22]) were 2300 nM and 3000 nM, respectively. In assay [21], this compound registered a Ke of 4.6 nM.

A word on the Ki: it is the dissociation constant of the complex between target and ligand, obtained from inhibition or displacement. By IC50 is commonly meant the concentration needed to halve the response being measured. Lower therefore signals inhibition by little substance.
